{
  "source": "ChEMBL document CHEMBL4513216",
  "about": "“Probing the Open Global Health Chemical Diversity Library for Multistage-Active Starting Points for Next-Generation Antimalarials” (ACS Infect Dis, 2020)",
  "assay": "Toxicity liver stage against HepG2, at 10uM",
  "format": "cell-based",
  "design": "test concentration 10 uM, cell line HepG2-A16-CD81EGFP",
  "settings": "human, HepG2-A16-CD81EGFP cells; read-out: INHIBITION",
  "how_it_was_run": "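Uninfected HepG2-A16-CD81EGFP cells, 3 × 10^3 per well, 1536-well, plated on prespotted compound at 10 μM final, parasite-free screening media added to match infected plates; puromycin 10 μM positive, DMSO 0.5% negative; run in parallel with 48 h PbLuc assay at 37 °C, 5% CO2; viability by CellTiter-Glo luminescence, normalized to controls.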",
  "data": [
    {"molecule": "Cc1nc(C(=O)N2CCN(S(C)(=O)=O)CC2)c(-c2ccccc2)s1", "values": [
      {"measurement": "cytotoxicity at 10 µM", "value": 3.23, "unit": "%"}
    ]},
    {"molecule": "NC(=O)CCCNC(=O)c1cc(Br)c2c(c1)OCCO2", "values": [
      {"measurement": "cytotoxicity at 10 µM", "value": 9.31, "unit": "%"}
    ]},
    {"molecule": "CCC(CO)N(Cc1ccsc1)Cc1ccccc1C#N", "note": "(stereo not given)", "values": [
      {"measurement": "cytotoxicity at 10 µM", "value": 9.64, "unit": "%"}
    ]},
    {"molecule": "Cc1cc2n(n1)CC(CNCc1ccc(N3CCOCC3)nc1)CN2", "note": "(stereo not given)", "values": [
      {"measurement": "cytotoxicity at 10 µM", "value": -15.3, "unit": "%"}
    ]},
    {"molecule": "CC(C)(C)c1coc([C@@H]2COCCN2Cc2ccccn2)n1", "values": [
      {"measurement": "cytotoxicity at 10 µM", "value": -4.04, "unit": "%"}
    ]},
    {"molecule": "O=C(NCC(O)CN1CCc2ccccc2C1)Nc1cccnc1", "note": "(stereo not given)", "values": [
      {"measurement": "cytotoxicity at 10 µM", "value": 3.2, "unit": "%"}
    ]},
    {"molecule": "CCc1oc(C(=O)NCCSc2ncn[nH]2)cc1CN1CCCC1", "values": [
      {"measurement": "cytotoxicity at 10 µM", "value": -5.25, "unit": "%"}
    ]},
    {"molecule": "CCn1nc(C)c(CCNC(=O)C2CCCN(CC(N)=O)C2)c1C", "note": "(stereo not given)", "values": [
      {"measurement": "cytotoxicity at 10 µM", "value": -11.8, "unit": "%"}
    ]},
    {"molecule": "CCOCCC(=O)N(C)CC1Cc2ccccc2CN1C", "note": "(stereo not given)", "values": [
      {"measurement": "cytotoxicity at 10 µM", "value": -8.77, "unit": "%"}
    ]},
    {"molecule": "Cc1cccc(NC(=O)N(CCC(F)(F)F)C[C@H](O)CO)c1", "values": [
      {"measurement": "cytotoxicity at 10 µM", "value": 4.3, "unit": "%"}
    ]},
    {"molecule": "c1cnc2c(c1)nc1n2[C@@H](CNC2CCOCC2)COC1", "values": [
      {"measurement": "cytotoxicity at 10 µM", "value": -4.8, "unit": "%"}
    ]},
    {"molecule": "CCN1C[C@@H]2CN(C(=O)c3cccn3C)C[C@@H]2C1=O", "values": [
      {"measurement": "cytotoxicity at 10 µM", "value": -96.1, "unit": "%"}
    ]},
    {"molecule": "CSc1ccccc1C(=O)C1CCCN(Cc2ccccn2)C1", "note": "(stereo not given)", "values": [
      {"measurement": "cytotoxicity at 10 µM", "value": -6.12, "unit": "%"}
    ]},
    {"molecule": "COc1ccc(CN2C[C@@H](CN(C)C)[C@@H](CO)C2)cc1CN1CCCC1", "values": [
      {"measurement": "cytotoxicity at 10 µM", "value": 4.59, "unit": "%"}
    ]},
    {"molecule": "CC(c1nc(C2CC2)no1)N1CCN(Cc2nnc(C3CC3)o2)CC1", "note": "(stereo not given)", "values": [
      {"measurement": "cytotoxicity at 10 µM", "value": 7.7, "unit": "%"}
    ]},
    {"molecule": "COc1ccc(F)cc1C(=O)N(C)[C@@H]1CC[C@@H](O)[C@@H]1O", "values": [
      {"measurement": "cytotoxicity at 10 µM", "value": 7.81, "unit": "%"}
    ]},
    {"molecule": "CN(Cc1ccccc1)C(=O)[C@@H]1Cc2[nH]cnc2CN1C", "values": [
      {"measurement": "cytotoxicity at 10 µM", "value": -3.92, "unit": "%"}
    ]},
    {"molecule": "CCC[C@@H]1CN(C(=O)c2c(F)ccc(OC)c2F)C[C@H]1C(=O)O", "values": [
      {"measurement": "cytotoxicity at 10 µM", "value": 0.542, "unit": "%"}
    ]},
    {"molecule": "Cc1cc(C(=O)N2CCC(NC(=O)c3cccnc3)CC2)c(C)o1", "values": [
      {"measurement": "cytotoxicity at 10 µM", "value": -2.44, "unit": "%"}
    ]},
    {"molecule": "O=C(Nc1ccc(=O)n(Cc2ccccc2Cl)c1)C1CC1", "values": [
      {"measurement": "cytotoxicity at 10 µM", "value": -6.57, "unit": "%"}
    ]},
    {"molecule": "CNC(=O)[C@H]1C[C@@H]2CN(S(=O)(=O)Cc3ccccc3)C[C@@H]2N1C", "values": [
      {"measurement": "cytotoxicity at 10 µM", "value": -5.06, "unit": "%"}
    ]},
    {"molecule": "CC1CCN(C(=O)CSCc2noc(C(C)C)n2)CC1", "values": [
      {"measurement": "cytotoxicity at 10 µM", "value": 1.4, "unit": "%"}
    ]},
    {"molecule": "Cc1nc(CNC(=O)N2CCCC(c3ncc[nH]3)C2)sc1C", "note": "(stereo not given)", "values": [
      {"measurement": "cytotoxicity at 10 µM", "value": -0.331, "unit": "%"}
    ]},
    {"molecule": "COCCn1cc(CC(=O)Nc2nc[nH]n2)c2ccccc21", "values": [
      {"measurement": "cytotoxicity at 10 µM", "value": -0.145, "unit": "%"}
    ]},
    {"molecule": "O=C(Cc1cccs1)NCC1COCc2c(-c3ccoc3)nnn2C1", "note": "(stereo not given)", "values": [
      {"measurement": "cytotoxicity at 10 µM", "value": 19, "unit": "%"}
    ]},
    {"molecule": "O=C(O)c1c(-c2cncnc2)ncc2c1CCN(Cc1cccnc1)C2", "values": [
      {"measurement": "cytotoxicity at 10 µM", "value": 10.6, "unit": "%"}
    ]},
    {"molecule": "Cc1ccc(N2CCC3(CCCN(C(=O)c4cccnc4)C3)C2)nn1", "note": "(stereo not given)", "values": [
      {"measurement": "cytotoxicity at 10 µM", "value": 2.21, "unit": "%"}
    ]},
    {"molecule": "Cn1c(Cn2cccn2)nnc1C1CCCN(c2ccncc2F)C1", "note": "(stereo not given)", "values": [
      {"measurement": "cytotoxicity at 10 µM", "value": -0.773, "unit": "%"}
    ]},
    {"molecule": "O=c1c2cnc(N3CCCC3)nc2ccn1-c1cccc(C(F)(F)F)c1", "values": [
      {"measurement": "cytotoxicity at 10 µM", "value": 16.9, "unit": "%"}
    ]},
    {"molecule": "CC(C)Cc1cc(C(=O)NCc2nnc[nH]2)[nH]n1", "values": [
      {"measurement": "cytotoxicity at 10 µM", "value": -2.95, "unit": "%"}
    ]},
    {"molecule": "CCCc1nc(C)c(C(=O)NC2CCN(C3CC3)C2)s1", "note": "(stereo not given)", "values": [
      {"measurement": "cytotoxicity at 10 µM", "value": -7.82, "unit": "%"}
    ]},
    {"molecule": "N#Cc1cccnc1N1CCC(OCCc2ccccc2)CC1", "values": [
      {"measurement": "cytotoxicity at 10 µM", "value": -11, "unit": "%"}
    ]},
    {"molecule": "CCCc1noc(CCC(=O)N2CCCCC2Cn2cc(C)cn2)n1", "note": "(stereo not given)", "values": [
      {"measurement": "cytotoxicity at 10 µM", "value": -0.232, "unit": "%"}
    ]},
    {"molecule": "CCCn1ncc(C(=O)N2CCN(C(=O)c3ccc[nH]3)CC2)c1C", "values": [
      {"measurement": "cytotoxicity at 10 µM", "value": -151, "unit": "%"}
    ]},
    {"molecule": "c1ccc(CO[C@@H]2CC[C@H]3[C@H]2OCCN3Cc2ccsc2)nc1", "values": [
      {"measurement": "cytotoxicity at 10 µM", "value": -4.69, "unit": "%"}
    ]},
    {"molecule": "CC1CN(C)CCN1C(=O)c1cccn1Cc1ccncc1", "note": "(stereo not given)", "values": [
      {"measurement": "cytotoxicity at 10 µM", "value": -5.53, "unit": "%"}
    ]},
    {"molecule": "CN(Cc1cccc(F)c1)C1CCN(CCc2ccccn2)CC1", "values": [
      {"measurement": "cytotoxicity at 10 µM", "value": -5.38, "unit": "%"}
    ]},
    {"molecule": "Fc1ccc(Oc2ccc(CNCC3CNc4ccnn4C3)cn2)cc1", "note": "(stereo not given)", "values": [
      {"measurement": "cytotoxicity at 10 µM", "value": -11.6, "unit": "%"}
    ]},
    {"molecule": "O=C(Nc1cccc(F)c1)NC1CCN(Cc2ccncc2)CC1", "values": [
      {"measurement": "cytotoxicity at 10 µM", "value": -9.01, "unit": "%"}
    ]},
    {"molecule": "CC(C)N(C)Cc1n[nH]c2c1CCN(C(=O)c1cc[nH]n1)C2", "values": [
      {"measurement": "cytotoxicity at 10 µM", "value": -134, "unit": "%"}
    ]},
    {"molecule": "O=C(c1cnccn1)N1CCC(CN2CCOCC2)CC1", "values": [
      {"measurement": "cytotoxicity at 10 µM", "value": 4.55, "unit": "%"}
    ]},
    {"molecule": "CN(Cc1ccc(Cl)s1)C(=O)COc1cccc(C(N)=O)c1", "values": [
      {"measurement": "cytotoxicity at 10 µM", "value": -2.83, "unit": "%"}
    ]},
    {"molecule": "Cc1cc(F)ccc1CNCCn1cccn1", "values": [
      {"measurement": "cytotoxicity at 10 µM", "value": -10.2, "unit": "%"}
    ]},
    {"molecule": "Cc1ccccc1CN1CCOC(c2nccc(CN(C)C)n2)C1", "note": "(stereo not given)", "values": [
      {"measurement": "cytotoxicity at 10 µM", "value": -9.19, "unit": "%"}
    ]},
    {"molecule": "CSc1nnc(N(CCC#N)CCC#N)s1", "values": [
      {"measurement": "cytotoxicity at 10 µM", "value": 8.95, "unit": "%"}
    ]}
  ]
}
